# Data from ChEMBL document CHEMBL1142436, “Design and synthesis of 4-substituted indolo[3,2-e][1,2,3]triazolo[1,5-a]pyrimidine derivatives with antitumor activity” (2008).
# How the values were obtained:
# Type in all cases: functional
# SN12C = assay: Growth inhibition of human SN12C cells after 48 hrs
# Outline: (§1)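 NCI 60-line screen: cells in RPMI 1640 with 5% FBS and 2 mM L-glutamine, plated at 5000–40000 cells/well, grown 24 h (37 °C, 5% CO₂), then exposed to five 10-fold or ½-log dilutions (DMSO stock) for 48 h. Fixed with TCA (final 10% for adherent cells, 16% for suspension cells), then SRB stained with absorbance at 515 nm. GI50 from percentage growth relative to time-zero and control wells.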
# SK-MEL-5 = assay: Growth inhibition of human SK-MEL5 cells after 48 hrs; details: SK-MEL-5, 48 h
# Outline: (§2)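 NCI ~60-line screen. Cells were grown in RPMI 1640 with 5% FBS and 2 mM L-glutamine and plated at 5000–40000 cells/well. After a 24 h preincubation, five drug concentrations from DMSO stocks were added for 48 h at 37 °C. Cells were TCA-fixed, stained with SRB and read at 515 nm. GI50 was taken from time-zero and control absorbances and reported as pGI50.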
# COLO 205 = assay: Growth inhibition of human COLO205 cells after 48 hrs; details: COLO 205, 48 h; outline: as §2
# U-251 = assay: Growth inhibition of human U251 cells after 48 hrs; details: U-251, 48 h; outline: as §1
# OVCAR-5 = assay: Growth inhibition of human OVCAR5 cells after 48 hrs; details: OVCAR-5, 48 h; outline: as §2
# NCI/ADR-RES = assay: Growth inhibition of human NCI/ADR-RES cells after 48 hrs; outline: as §2
# UACC-62 = assay: Growth inhibition of human UACC62 cells after 48 hrs; details: UACC-62, 48 h; outline: as §1
# KM12 = assay: Growth inhibition of human KM12 cells after 48 hrs; details: KM12, 48 h; outline: as §2
# SK-OV-3 = assay: Growth inhibition of human SKOV3 cells after 48 hrs; details: SK-OV-3, 48 h; outline: as §1
# K562 = assay: Growth inhibition of human K562 cells after 48 hrs; details: K562, 48 h; outline: as §2
# SNB-19 = assay: Growth inhibition of human SNB19 cells after 48 hrs; details: SNB-19, 48 h; outline: as §1
# SF-295 = assay: Growth inhibition of human SF295 cells after 48 hrs; details: SF-295, 48 h; outline: as §2
# SW-620 = assay: Growth inhibition of human SW620 cells after 48 hrs; details: SW-620, 48 h; outline: as §1
# MOLT-4 = assay: Growth inhibition of human MOLT4 cells after 48 hrs; details: MOLT-4, 48 h; outline: as §2
# OVCAR-3 = assay: Growth inhibition of human OVCAR-3 cells after 48 hrs; details: OVCAR-3, 48 h; outline: as §2
# MDA-MB-231 = assay: Growth inhibition of human MDA-MB-231 cells after 48 hrs; details: MDA-MB-231, 48 h; outline: as §2
# ACHN = assay: Growth inhibition of human ACHN cells after 48 hrs; outline: as §2
# A498 = assay: Growth inhibition of human A498 cells after 48 hrs; details: A498, 48 h; outline: as §2
# RXF 393 = assay: Growth inhibition of human RXF393 cells after 48 hrs; details: RXF 393, 48 h; outline: as §2
# HCC 2998 = assay: Growth inhibition of human HCC2998 cells after 48 hrs; details: HCC 2998, 48 h; outline: as §2
# DU-145 = assay: Growth inhibition of human DU145 cells after 48 hrs; details: DU-145, 48 h; outline: as §2
# PC-3 = assay: Growth inhibition of human PC3 cells after 48 hrs; details: PC-3, 48 h; outline: as §2
# IGROV-1 = assay: Growth inhibition of human IGROV1 cells after 48 hrs; details: IGROV-1, 48 h; outline: as §2
# NCI-H522 = assay: Growth inhibition of human NCI-H522 cells after 48 hrs; details: NCI-H522, 48 h; outline: as §2
# [1] = Growth inhibition of human HS578T cells after 48 hrs; details: Hs-578T; outline: as §2
# TK-10 = assay: Growth inhibition of human TK10 cells after 48 hrs; details: TK-10, 48 h; outline: as §1
# CCRF-CEM = assay: Growth inhibition of human CCRF-CEM cells after 48 hrs; outline: as §2
# NCI-H460 = assay: Growth inhibition of human NCI-H460 cells after 48 hrs; details: NCI-H460, 48 h; outline: as §2
# SK-MEL-2 = assay: Growth inhibition of human SK-MEL2 cells after 48 hrs; details: SK-MEL-2, 48 h; outline: as §2
smiles,measurement,setting,value
Cn1c2ccccc2c2c(=O)n(CCCC(=O)NCC(=O)N(C(=O)NC3CCCCC3)C3CCCCC3)c3c(-c4ccccc4)nnn3c21,GI50,SN12C,19.5 µM
same,LC50,SN12C,> 100 µM
same,TGI,SN12C; read-out: pTGI (converted),50.1 µM
same,GI50,SK-MEL-5,6.03 µM
same,LC50,SK-MEL-5,> 100 µM
same,TGI,SK-MEL-5; read-out: pTGI (converted),31.6 µM
same,GI50,COLO 205,2.82 µM
same,LC50,COLO 205,> 100 µM
same,TGI,COLO 205; read-out: pTGI (converted),> 100 µM
same,GI50,U-251,12.3 µM
same,LC50,U-251,> 100 µM
same,TGI,U-251; read-out: pTGI (converted),38 µM
same,GI50,OVCAR-5,15.5 µM
same,LC50 (concentration killing 50% of cells),OVCAR-5,69.2 µM
same,TGI,OVCAR-5; read-out: pTGI (converted),32.4 µM
same,GI50,NCI/ADR-RES,15.5 µM
same,LC50 (concentration killing 50% of cells),NCI/ADR-RES,72.4 µM
same,TGI,NCI/ADR-RES; read-out: pTGI (converted),33.9 µM
same,GI50,UACC-62,25.7 µM
same,LC50,UACC-62,> 100 µM
same,TGI,UACC-62; read-out: pTGI (converted),> 100 µM
same,GI50,KM12,31.6 µM
same,LC50,KM12,> 100 µM
same,TGI,KM12; read-out: pTGI (converted),> 100 µM
same,LC50,SK-OV-3,33.9 µM
same,TGI,SK-OV-3; read-out: pTGI (converted),18.6 µM
same,GI50,K562,22.9 µM
same,LC50,K562,> 50.1 µM
same,TGI,K562; read-out: pTGI (converted),> 100 µM
same,LC50,SNB-19,> 100 µM
same,TGI,SNB-19; read-out: pTGI (converted),> 100 µM
same,GI50,SF-295,> 100 µM
same,LC50,SF-295,> 100 µM
same,TGI,SF-295; read-out: pTGI (converted),> 100 µM
same,GI50,SW-620,3.8 µM
same,"LC50 (lethal concentration, 50% cell kill)",SW-620,> 100 µM
same,TGI,SW-620; read-out: pTGI (converted),> 100 µM
same,GI50,MOLT-4,14.5 µM
same,LC50,MOLT-4,> 100 µM
same,TGI,MOLT-4; read-out: pTGI (converted),> 100 µM
same,GI50,OVCAR-3,19.5 µM
same,LC50,OVCAR-3,> 100 µM
same,TGI,OVCAR-3; read-out: pTGI (converted),95.5 µM
same,GI50,MDA-MB-231,12.3 µM
same,LC50 (concentration killing 50% of cells),MDA-MB-231,> 100 µM
same,TGI,MDA-MB-231; read-out: pTGI (converted),38 µM
same,GI50,ACHN,26.3 µM
same,LC50,ACHN,> 100 µM
same,TGI,ACHN; read-out: pTGI (converted),> 100 µM
same,GI50,A498,30.9 µM
same,CC50,A498; read-out: Log LC50 (the source's name) (converted),> 100 µM
same,TGI,A498; read-out: pTGI (converted),> 100 µM
same,GI50,RXF 393,11 µM
same,LC50,RXF 393,> 100 µM
same,TGI,RXF 393; read-out: pTGI (converted),37.2 µM
same,GI50,HCC 2998,10.2 µM
same,LC50,HCC 2998,70.8 µM
same,TGI,HCC 2998; read-out: pTGI (converted),26.9 µM
same,GI50,DU-145,18.6 µM
same,LC50,DU-145,> 100 µM
same,TGI,DU-145; read-out: pTGI (converted),> 100 µM
same,GI50,PC-3,22.9 µM
same,LC50,PC-3,> 100 µM
same,TGI,PC-3; read-out: pTGI (converted),> 100 µM
same,GI50,IGROV-1,2.82 µM
same,LC50,IGROV-1,> 100 µM
same,TGI,IGROV-1; read-out: pTGI (converted),33.1 µM
same,GI50,NCI-H522,15.8 µM
same,LC50,NCI-H522,> 100 µM
same,TGI,NCI-H522; read-out: pTGI (converted),81.3 µM
same,GI50,[1],9.33 µM
same,LC50 (50% lethal concentration),[1],> 100 µM
same,TGI,[1]; read-out: pTGI (converted),> 100 µM
same,GI50,TK-10,> 100 µM
same,LC50,TK-10,> 100 µM
same,TGI,TK-10; read-out: pTGI (converted),> 100 µM
same,GI50,CCRF-CEM,8.32 µM
same,LC50,CCRF-CEM,> 100 µM
same,TGI,CCRF-CEM; read-out: pTGI (converted),57.5 µM
same,GI50,NCI-H460,32.4 µM
same,LC50,NCI-H460,> 100 µM
same,TGI,NCI-H460; read-out: pTGI (converted),> 100 µM
same,GI50,SK-MEL-2,33.1 µM
same,LC50,SK-MEL-2,> 100 µM
same,TGI,SK-MEL-2; read-out: pTGI (converted),> 100 µM
